The source made the active and inactive calls. The calls are words filed in the database; no cut-off is given here.
Key:
Bos taurus [1] = organism: Bos taurus; experiment: Inhibition of calf thymus DNA topoisomerase 1-mediated relaxation of supercoiled pBR322 plasmid DNA by agarose gel electrophoresis
Summary of the method: (§1)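 Reaction contained 1 unit calf thymus topo I and supercoiled pBR322 in 35 mM Tris-HCl pH 8.0, 72 mM KCl, 5 mM MgCl2, 5 mM DTT, 5 mM spermidine and 0.1% BSA, with or without compound, at 37 °C. Products were run on 1% agarose in TBE at 5 V/cm, stained with ethidium bromide and photographed under UV. Supercoiled and relaxed bands were quantified from gel images.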

Bos taurus [2] = organism: Bos taurus; experiment: Inhibition of calf thymus DNA topoisomerase 1-mediated relaxation of supercoiled pBR322 plasmid DNA at 1 ug/ml by agarose gel electrophoresis; summary of the method: as §1
HeLa = experiment: Cytotoxicity against human HeLa cells after 72 hrs by MTT assay; assay type: functional, cell-based
Summary of the method: (§2)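 Cells seeded at 5000/well and left to attach overnight, then given fresh medium containing compound over […] and incubated 72 h. Viability read by MTT: 4 h contact, crystals dissolved in DMSO over 60 min of shaking, absorbance at 545 nm. Untreated wells served as controls; DMSO at most 0.3%. Two plates with at least five parallel wells each; IC50 from fitted dose–response curves.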

MCF7 = experiment: Cytotoxicity against human MCF7 cells after 72 hrs by MTT assay; assay type: functional, cell-based; details: MCF7, 72 h; summary of the method: as §2
A-431 = experiment: Cytotoxicity against human A431 cells after 72 hrs by MTT assay; assay type: functional, cell-based; details: A-431, 72 h; summary of the method: as §2

Compound	inhibition (Bos taurus [1])	inhibition (Bos taurus [2])	IC50 (HeLa) [µM]	IC50 (MCF7) [µM]	IC50 (A-431) [µM]
Clc1ccc2[nH]c(-c3ccccc3OCCN3CCOCC3)nc2c1	Dose-dependent effect	inactive			
COc1cccc2c1C(=O)c1c(O)c3c(c(O)c1C2=O)C[C@@](O)(C(=O)CO)C[C@@H]3O[C@H]1C[C@H](N)[C@H](O)[C@H](C)O1 [DOXORUBICIN]			0.16	0.31	0.19
c1ccc(-c2nc3ccccc3[nH]2)c(OCCN2CCCCC2)c1	Dose-dependent effect	inactive			
Clc1ccc2[nH]c(-c3ccccc3OCCN3CCCC3)nc2c1	Dose-dependent effect	inactive			
Clc1ccc2[nH]c(-c3ccccc3OCCN3CCCCC3)nc2c1	Dose-dependent effect	inactive			
CCN(CC)CCOc1ccccc1-c1nc2cc(Cl)ccc2[nH]1	Dose-dependent effect	inactive			

The next lines start with results.

inhibition (Bos taurus [1])	inhibition (Bos taurus [2])	Compound	IC50 (HeLa) [µM]	IC50 (MCF7) [µM]	IC50 (A-431) [µM]
Dose-dependent effect	95.4%	Oc1ccccc1-c1nc2ccccc2[nH]1	26.4	16	> 30
Dose-dependent effect	90.2%	c1ccc(-c2nc3ccccc3[nH]2)c(OCCN2CCCC2)c1	19.8	> 30	> 30
Dose-dependent effect	inactive	c1ccc(-c2nc3ccccc3[nH]2)c(OCCN2CCOCC2)c1			
Dose-dependent effect	99%	Oc1ccccc1-c1nc2cc(Cl)ccc2[nH]1	6.04	6.94	6.16
